Source: PubChem BioAssay
MC4R ag barr: activates human MC4R beta-arrestin recruitment | U2OS MC4R beta-arrestin complementation, luminescence; percent of melanotan II response, DMSO zero | activation, % at 8.9 µM | hit rate 0.98% among 360,000;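 active = activation above a per-plate cutoff, the mean activation of sample wells on that plate plus 3 SD, cut at about 8% in these data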
EBI2 antag: blocks human EBI2 receptor beta-arrestin signaling; EBI2 beta-arrestin recruitment, luminescence, 7a,25-OHC stimulated; hit rate 0.81% among 360,000; P32249; inhibition, % at 5 µM; in the data active = inhibition above about 38%;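 note: enzyme fragment complementation signal reports receptor beta-arrestin coupling in cells; 0% = agonist plus DMSO wells and 100% = wells without agonist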
MC4R antag cAMP: human MC4R antagonism in cAMP assay; AID 540295; hit rate 0.48% among 360,000; MC4R-expressing cells, MTII-stimulated cAMP, LANCE TR-FRET; inhibition, % at 6.5 µM; P32245;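 active = inhibition above its plate's cutoff, the mean of tested wells on that plate plus 3 SD, cut at about 29% in these data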;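 note: 0% = Melanotan II alone and 100% = Melanotan II plus saturating MCL0020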
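Material: human MC4R-expressing U2OS cells. Probe or stimulus: Melanotan II challenge. Dosing: 6.5 µM single dose. Times: 30-min compound, 1-h challenge, 1-h detection, room temperature. Technique: TR-FRET with Eu-cAMP and labeled anti-cAMP, 671 nm. Replication: singlicate.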
HTR2A ag: agonists of mouse serotonin 5-HT2A receptor (HTR2A). CHO-K1 mHTR2A beta-arrestin complementation, luminescence; percent of 30 µM serotonin response. P35363. activation, % at 7.6 µM. hit rate 0.66% among 360,000;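 active = activation above a run cutoff, the mean activation of all tested compounds plus 3 SD, cut at about 14% in these data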;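 note: 0% = plate median of compound wells and 100% = 30 µM serotonin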
Target sequence (P35363 whole entry, looked up): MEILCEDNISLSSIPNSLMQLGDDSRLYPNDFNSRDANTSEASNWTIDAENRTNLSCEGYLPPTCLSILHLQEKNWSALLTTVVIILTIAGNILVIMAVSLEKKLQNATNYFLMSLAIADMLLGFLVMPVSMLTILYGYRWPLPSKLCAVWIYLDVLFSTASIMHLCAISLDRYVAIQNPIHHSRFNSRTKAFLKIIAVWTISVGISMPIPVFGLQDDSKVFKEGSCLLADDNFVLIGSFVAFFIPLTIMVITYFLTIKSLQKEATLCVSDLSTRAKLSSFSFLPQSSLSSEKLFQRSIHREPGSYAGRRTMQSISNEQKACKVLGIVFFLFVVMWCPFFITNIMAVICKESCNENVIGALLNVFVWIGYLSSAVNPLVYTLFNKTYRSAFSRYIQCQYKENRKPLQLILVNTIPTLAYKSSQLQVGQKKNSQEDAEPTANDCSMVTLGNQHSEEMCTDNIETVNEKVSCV
MC4R barr ag: human MC4R beta-arrestin agonism confirmation; shares compounds with MC4R ag barr; U2OS MC4R beta-arrestin recruitment, luminescence; scaled DMSO 0%, Melanotan II 100%; hit rate 31% among 2,400; activation, % at 8.9 µM;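 active = mean activation across replicates above the hit cutoff set in the earlier primary screen, cut at about 8% in these data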
MOR-DOR barr ag: counter-screen for MC4R agonists: agonists of mu-delta opioid heterodimer; shares compounds with MC4R ag barr; U2OS PathHunter beta-arrestin, beta-gal luminescence; percent of deltorphin B response, DMSO zero; hit rate 5.8% among 2,400; activation, % at 9.2 µM;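 active = mean activation across replicates exceeds the hit threshold derived in the earlier primary screen, cut at about 18% in these data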;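 note: 100% = deltorphin B at 0.9 µM final and 0% = DMSO alone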
* marks the source's active call; other numbers are inactive results; x = no result given; ! = not confirmed by another sample. Most compounds without a hit are left out; they make up all but 2.8% or so of the library.

SMILES	MC4R ag barr	EBI2 antag	MC4R antag cAMP	HTR2A ag	MC4R barr ag	MOR-DOR barr ag
O=C(CCCN1C(=O)/C(=C\c2cccs2)SC1=S)NNC(=O)c1ccncc1	0	-5	-3	1	x	x
COc1ccc(-c2csc(NC(=O)COC(=O)c3ccco3)n2)cc1	11*	-2	7	-1	4	3
Cn1nc(C(=O)Nc2ccc(Cl)cc2)cc1C(=O)Nc1ccc(Cl)cc1	-1	2	-2	4	x	x
CCOc1ccc2nc(NC(=O)c3cccc(-c4cc5ccccc5oc4=O)c3)sc2c1	24*	6	2	0	13*	2
Cc1cc(OCC(=O)Nc2sc3c(c2C#N)CC(C)(C)NC3(C)C)c(C(C)C)cc1Cl	14*	-21	4	2	8.5*	8
Cc1cc(C)c2nc(-c3ccccn3)cc(C(=O)NCCc3ccc(S(N)(=O)=O)cc3)c2c1	7	1	-2	-2	x	x
CCSc1nnc(NC(=O)C2CC2c2ccccc2)s1 (stereo not given)	15*	-2	-5	-3	6	7
Cc1ccc(S(=O)(=O)N(C)C)cc1NC(=O)CN1C(=O)NC2(CCCCCCC2)C1=O	2	0	5	0	x	x
CCOc1cc(/C=C2\CCn3c2nc2cc(Cl)ccc2c3=O)ccc1O	12*	36	11	5	9.2*	2
O=[N+]([O-])c1ccc(-c2nc(Cl)c3c(n2)CCCC3)o1	-1	-18	-42	7	x	x
CCOC(=O)c1ccc(Cl)c(NC(=O)c2ccc(-c3ccccc3)cc2)c1	13*	3	-19	-1	4	16
COc1ccc(OCC(=O)Nc2ccc3oc(-c4ccncc4)nc3c2)cc1	-1	12	-1	4	x	x
Cc1ccccc1CNC(=O)C(=O)NCC1CCCN1S(=O)(=O)c1cccs1 (stereo not given)	-1	-22	0	2	x	x
Cc1nc(C(F)(F)F)ccc1C(=O)N1CCC1(C)C(=O)NS(=O)(=O)c1cccc(C#N)c1 (stereo not given)	1	-12	-4	5	x	x
CCOC(=O)[C@]12CCC=C1N(Cc1cccc3ccccc13)C(=O)[C@H](CC(=O)NCc1ccc(OC)c(OC)c1)C2	x	10	x	-1	x	x
COc1ccccc1CC(=O)Nc1ccc(-c2noc(COc3ccc(Br)cc3)n2)cc1	26*	7	9	-2	8	19*
COc1cccc(-c2cc(C(=O)Nc3ccccc3SC)no2)c1	7	26	1	2	x	x
COc1cc(C(=O)NC(=S)N(C)Cc2ccccc2)cc(OC)c1OC	0	2	4	-1	x	x
COc1ccc(-c2cc(C(=O)Nc3ccccc3SC)no2)cc1OC	39*	11	-5	-4	3	13
O=C(Nc1ccc(N2CCN(C(=O)c3ccco3)CC2)c(Cl)c1)c1cc2ccccc2o1	1	-51	3	11	x	x
COc1cccc(C2CC(OCCF)=CC(=O)O2)c1 (stereo not given)	x	-4	x	-3	x	x
O=c1[nH]nc(CNc2ccc(C(F)(F)F)cc2)c2ccccc12	7	21	-13	-4	x	x
O=C(Nc1ccc(OCc2ccccc2)cc1)c1ccccc1	1	-9	1	-3	x	x
CC1(C(=O)Nc2cccc(Oc3ccccc3)c2)CCN1C1Cc2ccccc2C1 (stereo not given)	-1	24	5	-6	x	x
O=C(O)CN=C(Nc1cc(Cl)cc(Cl)c1)NC(c1ccccc1)c1ccccc1	x	1	x	-3	x	x
SMILES	MC4R ag barr	EBI2 antag	MC4R antag cAMP	HTR2A ag	MC4R barr ag	MOR-DOR barr ag
Cc1ccc(S(=O)(=O)N2Cc3ccccc3CC2C(N)=O)cc1 (stereo not given)	-3	-10	5	-3	x	x
O=C1Nc2ccccc2/C1=C/c1cnc(-c2ccccc2)[nH]1	20*	9	-4	1	25*	4
COc1ccc(-c2cnc3c(NC(C)=O)cc(-c4ccccc4OC)cn23)cc1OC	22*	24	-28	14	25*	2
CC(=O)Nc1cc(-c2cccc(F)c2)cn2c(-c3ccc(F)c(Cl)c3)cnc12	16*	22	5	0	19*	3
Cc1ccc(C(=O)Nc2cccc(C(F)(F)F)c2)cc1NC(=O)c1nccnc1N	17*	-1	-18	4	8	44*!
Nc1ccccc1C(=O)NC(=O)Nc1ccc(Oc2ncc(Br)cn2)c(Cl)c1	-1	-5	-16	6	x	x
O=C(COc1ccc(Cl)cc1Cl)N/N=C/c1ccc(OC2OC(CO)C(O)C(O)C2O)cc1 (stereo not given)	-1	5	6	2	x	x
CCc1cc2cccc(C)c2nc1SCC(=O)c1ccc(NC(C)=O)cc1	10*	-9	-6	1	2	3
CN1CCN(c2cc(N3CCc4ccccc4C3)c(F)cc2[N+](=O)[O-])CC1	14*	-3	7	-3	11*	12
CC(C)CNC(=O)C1(C)CCCN1C(=O)c1ccc2c(c1)CCO2 (stereo not given)	1	1	-7	2	x	x
O=C(CCCCCn1c(=S)[nH]c2ccc(N3CCOCC3)cc2c1=O)NCc1cccc(Cl)c1	9.8*	14	12	-4	2	3
CC(=O)Nc1cc(-c2cccc(NS(C)(=O)=O)c2)cn2c(-c3ccccc3)cnc12	12*	21	5	-1	20*	4
Cc1cccnc1C(c1ccc(F)cc1)N(C)C(=O)C1CCN(CCOc2ccc(Cl)cc2Cl)CC1 (stereo not given)	11*	14	7	2	18*	10
COc1ccc(-c2ccc(C#N)c(SCC(=O)NCCc3ccccc3)n2)cc1OC	12*	3	19	-2	4	6
CCCCNC(=O)C1(C)CCN1C(=O)c1cc2ccccc2s1 (stereo not given)	-2	-3	4	-5	x	x
NC(=O)c1nc2c([nH]c1=O)CCCC2	-1	2	-8	6	x	x
Cn1nc(C(=O)Nc2cccc(Cl)c2)cc1C(=O)Nc1cccc(Cl)c1	14*	19	25	-2	2	7
CC(CCc1ccccc1)NC(=O)c1ccc(NC(=O)c2ccc(Cl)cc2Cl)cc1 (stereo not given)	9.9*	7	1	-2	7	6
COc1ccc2oc(C(=O)N3CCN(S(=O)(=O)c4ccc(F)cc4)CC3)c(C)c2c1	0	25	0	3	x	x
COc1ccc(N=c2oc3c(OC)cccc3cc2C(=O)NCc2ccco2)c(OC)c1	32*	24	17	0	13*	25*
CC1CC(C)(C)CC2(C1)NC(=O)N(CC(=O)OCc1ccc(Br)cc1)C2=O (stereo not given)	14*	7	-1	9	-1	6
Cc1ccc(-c2nn(-c3ccccc3)cc2/C=C/C(=O)Nc2nccs2)cc1	19*	24	-5	-6	8	4
Cc1ccccc1OCc1nnc(SCC(=O)Nc2ccc3nc(SCC(=O)Nc4ccccc4)sc3c2)n1C	18*	-9	-1	0	6	5
